High-throughput results: PubChem, several laboratories
HCT116 bCat-KO – primary screen for growth suppressors in beta-catenin knockout HCT116 cells (colon tumor, human). viability, % at 10 µM. AID 818, 2007. HCT116 beta-catenin knockout viability, CellTiter-Glo, 60 h; stronger effect = lower value. hit rate 1.5% among 140,000;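 active means viability at or under a set limit, the compound median less 4 SD, cut at about 6% in these data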
PMI act satM6P – human PMI activators, high substrate, primary screen, biochemical, fluorescence intensity, near-saturating mannose 6-phosphate; hit rate 0.34% among 190,000; coupled PMI enzyme assay, resazurin fluorescence, 20 min; stronger effect = higher value; 1 = untreated enzyme, 0 = substrate-free blank; Mannose-6-phosphate isomerase (Homo sapiens), P34949; AID 1216, 2008; activation factor at 20 µM;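 active means activation factor of 2 or more at 20 µM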
Target sequence (P34949 whole entry, looked up): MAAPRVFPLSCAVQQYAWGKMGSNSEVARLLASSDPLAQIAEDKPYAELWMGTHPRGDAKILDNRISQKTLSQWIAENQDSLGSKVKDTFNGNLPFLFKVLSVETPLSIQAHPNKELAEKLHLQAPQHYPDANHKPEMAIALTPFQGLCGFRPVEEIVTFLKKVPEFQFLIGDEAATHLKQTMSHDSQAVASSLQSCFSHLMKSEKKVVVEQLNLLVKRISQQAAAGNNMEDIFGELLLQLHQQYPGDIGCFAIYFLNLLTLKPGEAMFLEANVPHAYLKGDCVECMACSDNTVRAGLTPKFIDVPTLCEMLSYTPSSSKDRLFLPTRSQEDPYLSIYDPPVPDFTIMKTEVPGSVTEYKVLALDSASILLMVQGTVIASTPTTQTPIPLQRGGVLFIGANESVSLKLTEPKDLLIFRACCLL
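Test system – human PMI in coupled enzyme assay · Timing – 20 min incubation at room temperature · Detection – Diaphorase-driven resazurin-to-resorufin fluorescence, excitation 544, emission 590 nm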
PMI act – activators of human PMI, primary screen, biochemical, fluorescence intensity, near-Km mannose 6-phosphate | Mannose-6-phosphate isomerase (Homo sapiens), P34949 | purified human PMI, coupled resazurin fluorescence, 20 min; stronger effect = higher value; 1 = vehicle control, 0 substrate-free wells | activation factor at 20 µM | hit rate 0.005% among 190,000 | AID 1214, 2008;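 active means activation factor of 2 or more at 20 µM, relative to plate controls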
L major viab – Leishmania major promastigote growth inhibition, primary screen; inhibition, % at 10 µM; Leishmania major promastigotes, resazurin fluorescence viability; AID 1063, 2008; hit rate 9% among 200,000; in the data active means inhibition above about 50%;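 further: promastigotes grown with compound for 44 hours at 28 °C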
PTEN del growth – growth suppression of PTEN-null HCT116, primary screen, cell-based, CellTiter-Glo. HCT116 PTEN-null viability, 60 h; stronger effect = lower value. viability, % at 10 µM. hit rate 1.2% among 140,000. AID 827, 2007;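 active means viability at or below a set limit, 4 SD under the median of all tested compounds, cut at about 3.7% in these data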;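 further: PTEN knockout HCT116 line with beta catenin targeted HCT116 as companion control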
Each line names hits and unclear results; the compound was inactive in the other large screens. Rows were chosen to be rich in hits. Some 9.6% of all compounds tested hit in one or more screens of this group.

Cc1ccc2cc(CN(CCCN(C)C)C(=S)NCc3ccccc3)c(=O)[nH]c2c1C	L major viab 95 (no result: HCT116 bCat-KO, PTEN del growth)
Cc1cc(NC(=O)CN2C(=O)C3CC=CCC3C2=O)no1 (stereo unspecified)	none
CC(C)(C)NC(=O)Cn1c(Cl)nc2ccccc21	none (no result: HCT116 bCat-KO, PTEN del growth)
FC(F)(F)c1cccc(OCCN2CCN(Cc3ccccc3)CC2)c1	L major viab 76
CCC(C)(C)C1CCC(=NNc2nc3ccccc3[nH]2)CC1 (stereo unspecified)	PMI act satM6P 2
CC(C)OC(=O)c1cccc(-c2ccc(C=O)o2)c1	L major viab 88.4
COc1ccc(-c2nc(C#N)c(NCc3ccc(F)cc3)o2)cc1OC	none
COc1ccc(CONS(=O)(=O)c2ccc(NC(C)=O)cc2)cc1Cl	none
CN1CCN(C(=S)NCCc2ccccc2)CC1	none
Clc1ccc(-c2nc3cnccn3c2NC2CCCC2)cc1	none
CC(=O)N1CCN(CC(=O)c2ccc(Br)cc2)CC1	PMI act satM6P 2.4
CCOC(=O)c1cnc(SCc2cccc(C)c2)nc1N	none
O=C(OCC(=O)N1CCc2ccccc21)c1ccccc1	none
COc1ccc(Cl)cc1NC(=S)N(CCCN1CCOCC1)Cc1cn(C)c2ccccc12	L major viab 99.5
O=C(NNC(=O)c1cccnc1SCc1cccc([N+](=O)[O-])c1)c1ccccn1	HCT116 bCat-KO 6.0, L major viab 98
CC(=O)CSc1nc2ccccc2o1	none
COc1ccc(CCc2nc(C)ccc2O)cc1	none
COCCN(C(=S)Nc1ccc(OC)cc1)C1CCN(C(C)=O)CC1	none
Cc1ccc(NC(=O)c2c(C(=O)Nc3ccccc3)sc3nc(C)cc(=O)n23)cc1	none (no result: HCT116 bCat-KO, PTEN del growth)
COc1ccc(CCN2C(=O)NC(NC(=O)CC(C)C)(C(F)(F)F)C2=O)cc1OC (stereo unspecified)	none
CCc1sc(C(=O)Nc2ccccc2N2CCOCC2)cc1C	none (no result: HCT116 bCat-KO, PTEN del growth)
O=C(CN1CCC(O)(c2ccc3c(c2)OCO3)CC1)OC1CCCCC1	L major viab 97
COc1ccc(C2CC(C(F)(F)F)n3nc(C(=O)Nc4c(C)n(C)n(-c5ccccc5)c4=O)c(Cl)c3N2)cc1 (stereo unspecified)	L major viab 69
CCC(=O)Nc1cc(C(=O)OC(C(=O)c2ccc(C)c(C)c2)c2ccccc2)ccc1C (stereo unspecified)	none
COc1ccc(Cl)cc1Nc1nc(-c2sc(NC(=O)c3ccco3)nc2C)cs1	none
O=C(c1ccccc1)N1CCN(C(=S)NCCc2ccccc2)CC1	L major viab 53
COC(=O)c1ccc(NC(=O)CCN2CCN(Cc3ccccc3)CC2)cc1	L major viab 75
c1ccc(Cc2noc(CN3CCC(CN4CCOCC4)CC3)n2)cc1	none (no result: HCT116 bCat-KO, PTEN del growth)
O=C1/C(=C/c2ccccc2[N+](=O)[O-])COc2ccccc21	L major viab 99.6 (no result: HCT116 bCat-KO, PTEN del growth)
COc1ccc(CCNC(=O)c2ccc(CNS(=O)(=O)c3ccc(C(C)(C)C)cc3)cc2)cc1OC	none
C#CCNC(=O)C1=C[C@H](C)[C@@H](CCCO)[C@H](OCC)O1	none (no result: HCT116 bCat-KO, PTEN del growth)
Cc1ccc(OCCN2C(=O)C(=O)c3cccc(C)c32)cc1	none (no result: HCT116 bCat-KO, PMI act satM6P, PMI act, PTEN del growth)
COc1ccc(-c2c(C)c3ccc(OCC(C)=O)cc3oc2=O)cc1	none (no result: HCT116 bCat-KO, PTEN del growth)
O=C1C(Cl)=C(N2CCN(Cc3ccccc3)CC2)C(=O)N1Cc1ccccc1	L major viab 92
N#Cc1c(-c2ccccc2)nc2n1CCS2	none (no result: HCT116 bCat-KO, PTEN del growth)
COc1ccc(C(=O)NCc2nc3ccccc3[nH]2)cc1OC	none
CCOC(=O)c1c(NC(=O)CSc2nnc(C)s2)sc2c1CCC(CC)C2 (stereo unspecified)	none
Cc1ccc2c(c1)C(c1ccc([N+](=O)[O-])cc1)=NNC(c1ccc(Br)cc1)=N2	HCT116 bCat-KO 3.5, L major viab 53, PTEN del growth 2.5
CN1CCN(c2cc(N3CCc4ccccc4C3)c(F)cc2[N+](=O)[O-])CC1	L major viab 76
COc1cnc(-c2ccccn2)nc1Oc1ccc(Cl)c2ccccc12	L major viab 100.5
O=C(Nc1ccccc1)N1CCCN(Cc2ccccc2F)C1	none
O=C(Cc1ccccc1)N/N=C/c1cc(Br)cc(Cl)c1O	L major viab 82.4 (no result: HCT116 bCat-KO, PTEN del growth)
[O-][n+]1onc2c3cc(-c4ccccc4)nnc3ccc21	none
Cc1sc(NC(=O)c2cc(-c3ccc(Cl)cc3)nc3ccccc23)c(C(N)=O)c1C	HCT116 bCat-KO 3.9, PTEN del growth 1.0
O=C(COc1ccc(S(=O)(=O)NC2CCCCC2)cc1Cl)NCc1ccc2c(c1)OCO2	L major viab 73.2
O=C1/C(=C/c2ccc(O)c(O)c2)SC(=S)N1Nc1ccccc1	L major viab 78.4 (no result: HCT116 bCat-KO, PTEN del growth)
CCOC(=O)c1c2c(n(C)c1COC)C(=O)C(=O)c1ccc(Br)cc1-2	L major viab 100 (no result: HCT116 bCat-KO, PMI act satM6P, PMI act, PTEN del growth)
COc1ccc(CN2CNc3nc4ccccc4n3C2)cc1	L major viab 62
COC(=O)CCC(=O)NC(=S)Nc1ccc(S(=O)(=O)N2CCCC2)cc1	none (no result: HCT116 bCat-KO, PTEN del growth)
O=C(Cc1cccc2ccccc12)N/N=C1\CCCc2ccccc21	L major viab 64
COC(=O)c1c(S(C)(=O)=O)nc(-c2ccccc2)[nH]c1=O	none
COc1cccc(/C=N/NC(=O)c2ccc(N(C)S(=O)(=O)c3ccccc3)cc2)c1OC	none (no result: HCT116 bCat-KO, PTEN del growth)
Cn1c(=O)c2c(SCc3ccccn3)nc(CC(C)(C)C)nc2n(C)c1=O	none
NC(=O)CSc1nnc(COc2ccccc2)n1Cc1ccco1	none (no result: HCT116 bCat-KO, PTEN del growth)
Cc1cccc(NC(=O)c2cc(S(=O)(=O)NCc3ccco3)ccc2F)c1C	none
CCOCCCN(Cc1ccco1)C(=O)c1cc2c(=O)[nH]c3ccc(C)cc3c2s1	L major viab 73
Cc1cc(C)cc(NC(=O)C(Sc2ncnc3ccccc23)c2ccccc2)c1 (stereo unspecified)	L major viab 57.3
COc1ccccc1NC(=S)N(Cc1ccco1)Cc1cc2cc(C)cc(C)c2[nH]c1=O	L major viab 85
COc1ccccc1NS(=O)(=O)c1ccc(N/N=C/c2ccccc2OCC(=O)O)c([N+](=O)[O-])c1	none (no result: HCT116 bCat-KO, PTEN del growth)
COc1ccc2c(Cl)c(C(=O)N/N=C/c3ccc4c(c3)OCO4)sc2c1	L major viab 97
CC(=O)N1CCc2cc(Br)cc(S(=O)(=O)NCCN3CCCCC3C)c21 (stereo unspecified)	L major viab 99.2
Cc1ccn2c(NC3CCCC3)c(-c3ccncc3)nc2c1	L major viab 88.9 (no result: HCT116 bCat-KO, PTEN del growth)
Cc1ccc(Cn2nnc3c(=O)n(CC(=O)NCc4ccccc4)cnc32)cc1	none (no result: HCT116 bCat-KO, PTEN del growth)
